Reference: ChEMBL document CHEMBL1146355, “Synthesis and cytotoxic evaluation of C-9 oxidized podophyllotoxin derivatives” (Bioorg Med Chem, 2007)

Experiments:
Type in all cases: functional, cell-based
P388 = experiment: Cytotoxicity against mouse P388 cells after 4 days; conditions: P388, 96 h
Summary of the method: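 Murine leukaemia cells seeded at 1 × 10⁴/well in MEM with 10% FCS containing the compound at different concentrations. Incubated 4 days at 37 °C under 10% CO₂ and 98% humidity, with drug-free controls counted daily to confirm exponential growth. Inhibition judged by inverted microscopy against controls, with no staining.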

A549 = experiment: Cytotoxicity against human A549 cells after 4 days; conditions: A549, 96 h
Summary of the method: (§1)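 Cells seeded at 2 × 10⁴/well in MEM with 10% FCS containing the compound at different concentrations. Incubated 4 days at 37 °C under 10% CO₂ and 98% humidity. Drug-free control wells were counted daily to confirm exponential growth. Read-out was crystal violet staining, then inhibition estimated by comparison with controls.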

HT-29 = experiment: Cytotoxicity against human HT29 cells after 4 days; conditions: HT-29, 96 h; summary of the method: as §1
[1] = Cytotoxicity against human MEL28 cells after 4 days; conditions: SK-MEL-28, 96 h; summary of the method: as §1

COc1cc([C@H]2C3=C(Cc4cc5c(cc42)OCO5)C(O)OC3=O)cc(OC)c1OC (stereo partly drawn)
IC50 (P388): 1200 nM
IC50 (A549): 1200 nM
IC50 (HT-29): 1200 nM

COc1cc([C@@H]2c3cc4c(cc3C=C3C(=O)OC[C@H]32)OCO4)cc(OC)c1OC
IC50 (P388): > 20000 nM
IC50 (A549): > 20000 nM
IC50 (HT-29): > 20000 nM
IC50 [1]: > 20000 nM

COC(=O)[C@@H]1C(C#N)=Cc2cc3c(cc2[C@H]1c1cc(OC)c(OC)c(OC)c1)OCO3
IC50 (A549): 2400 nM
IC50 (HT-29): 2400 nM
IC50 [1]: 2400 nM

COC(=O)[C@@H]1C(C(=O)O)=Cc2cc3c(cc2[C@H]1c1cc(OC)c(OC)c(OC)c1)OCO3
IC50 (P388): > 20000 nM
IC50 (A549): > 20000 nM
IC50 (HT-29): > 20000 nM
IC50 [1]: > 20000 nM

COC(=O)C1=Cc2cc3c(cc2[C@@H](c2cc(OC)c(OC)c(OC)c2)[C@@H]1C(=O)OC)OCO3
IC50 (P388): 5100 nM
IC50 (A549): 5100 nM
IC50 (HT-29): 5100 nM
IC50 [1]: 5100 nM

COc1cc([C@@H]2c3cc4c(cc3C=C(C(=O)O)[C@H]2C(=O)O)OCO4)cc(OC)c1OC
IC50 (P388): > 20000 nM
IC50 (A549): > 20000 nM
IC50 (HT-29): > 20000 nM
IC50 [1]: > 20000 nM

COc1cc([C@@H]2c3cc4c(cc3C=C3C(=O)OC(=O)[C@H]32)OCO4)cc(OC)c1OC
IC50 (P388): 12000 nM
IC50 (A549): 12000 nM
IC50 (HT-29): 12000 nM
IC50 [1]: 12000 nM

COC(=O)[C@@H]1C(C(=O)Nc2ccccc2)=Cc2cc3c(cc2[C@H]1c1cc(OC)c(OC)c(OC)c1)OCO3
IC50 (P388): 1900 nM
IC50 (A549): 1900 nM
IC50 (HT-29): 1900 nM

COC(=O)[C@@H]1C(C(=O)Nc2ccc(C)cc2)=Cc2cc3c(cc2[C@H]1c1cc(OC)c(OC)c(OC)c1)OCO3
IC50 (P388): 1900 nM
IC50 (A549): 1900 nM
IC50 (HT-29): 1900 nM
IC50 [1]: 1900 nM

COC(=O)[C@@H]1C(C(=O)OC(C)=O)=Cc2cc3c(cc2[C@H]1c1cc(OC)c(OC)c(OC)c1)OCO3
IC50 (P388): 10000 nM
IC50 (A549): 10000 nM
IC50 (HT-29): 10000 nM
IC50 [1]: 10000 nM

COc1cc(-c2c3c(cc4cc5c(cc24)OCO5)C(=O)N(CCO)C3=O)cc(OC)c1OC
IC50 (P388): 2200 nM
IC50 (A549): 2200 nM
IC50 (HT-29): 2200 nM

COC(=O)[C@@H]1C(C(=O)Nc2cc(OC)c(OC)c(OC)c2)=Cc2cc3c(cc2[C@H]1c1cc(OC)c(OC)c(OC)c1)OCO3
IC50 (P388): 1700 nM
IC50 (A549): 1700 nM
IC50 (HT-29): 1700 nM

CCCCCCNC(=O)c1cc2cc3c(cc2c(-c2cc(OC)c(OC)c(OC)c2)c1C(=O)NCCCCCC)OCO3
IC50 (P388): 2000 nM
IC50 (A549): 2000 nM
IC50 (HT-29): 2000 nM

CCCCCCNC(=O)C1=Cc2cc3c(cc2[C@@H](c2cc(OC)c(OC)c(OC)c2)[C@@H]1C(=O)OC)OCO3
IC50 (P388): 1900 nM
IC50 (A549): 1900 nM
IC50 (HT-29): 1900 nM

COc1cc([C@@H]2c3cc4c(cc3C=C(C=O)[C@H]2CO)OCO4)cc(OC)c1OC
IC50 [1]: 250 nM

COC(=O)[C@@H]1C(/C=N/O)=Cc2cc3c(cc2[C@H]1c1cc(OC)c(OC)c(OC)c1)OCO3
IC50 [1]: 2300 nM

COc1cc([C@@H]2c3cc4c(cc3[C@H](O)[C@H]3COC(=O)[C@H]23)OCO4)cc(OC)c1OC [PODOFILOX]
IC50 (HT-29): 12 nM

COC(=O)[C@@H]1C(C=O)=Cc2cc3c(cc2[C@H]1c1cc(OC)c(OC)c(OC)c1)OCO3 [PODOPHYLLIC ALDEHYDE]
IC50 [1]: 230 nM
